# HUVEC prolif 384: inhibitors of HUVEC proliferation, primary screen, cell-based, 384-well; viability, % at 10 µM (by protocol); 86,000 compounds, 1.1% hits; AID 648, 2007; CellTiter-Glo luminescence, 72 h; hits give low values;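 active means viability at or below 30%; inactive means viability above 30%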;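 further: 100% = median luminescence of DMSO-only cell control wells on each plate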
# H69AR growth 86K: proliferation blockers of H69AR lung cancer cells, primary screen, cell-based, human, 86K library. AID 598, 2007. H69AR lung tumor viability, ATP luminescence, 72 h; hits give low values. 85,000 compounds, 6% hits. viability, % at 10 µM;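 active means viability at or below 40%; inactive means viability above 40%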;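 further: multidrug resistant small cell line overexpressing MRP-1 efflux transporter; 100% = mean luminescence of untreated control wells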
# PTEN del growth: growth suppression of PTEN-null HCT116, primary screen, cell-based, CellTiter-Glo. HCT116 PTEN-null viability, 60 h; hits give low values. viability, % at 10 µM. 140,000 compounds, 1.2% hits;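 active means viability at or below a set limit, 4 SD under the median of all tested compounds, cut at about 3.7% in these data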;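 further: PTEN knockout HCT116 line with beta catenin targeted HCT116 as companion control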
# HCT116 bCat-KO: primary screen for growth suppressors in beta-catenin knockout HCT116 cells (colon tumor, human) | 140,000 compounds, 1.5% hits | HCT116 beta-catenin knockout viability, CellTiter-Glo, 60 h; hits give low values | viability, % at 10 µM;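 active means viability at or under a set limit, the compound median less 4 SD, cut at about 6% in these data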;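 further: 0% = Hyamine 1622 control at 20 µM and 100% = untreated cell control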
# Lung fibro prol: antiproliferative effect on LL 47 fibroblasts – human, LL 47 cells, CellTiter-Glo luminescence, primary screen; 85,000 compounds, 1.1% hits; LL 47 human lung fibroblast viability, ATP luminescence; hits give low values; viability, % at 10 µM;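 active means viability at or below 50% in the single dose screen; inactive means viability above 50%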;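 further: compound exposure lasted 72 h before the ATP readout; 100% = median luminescence of untreated cell-only wells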
#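 material = human LL 47 lung fibroblast cells | dosing = compounds added from tenfold dosing solution, 0.1% DMSO final | timing = overnight cell rest, 72 h compound treatment at 37 °C | measured by = CellTiter-Glo luminescence measuring cellular ATP | evaluation = % viability versus median cells-only luminescence | control set = cell-only wells, no compound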
# Starred values were filed as active, the others as inactive; . = no result given. Many of the other results were omitted from the sample, so hits are more common in it than they were.
SMILES,HUVEC prolif 384,H69AR growth 86K,PTEN del growth,HCT116 bCat-KO,Lung fibro prol
O=C(COC(=O)c1cc(S(=O)(=O)N2CCOCC2)ccc1O)NCCc1ccccc1,87.0,95.9,101.8,98.7,106.0
Cc1ccc(S(=O)(=O)Oc2ccc3c(c2)O/C(=C\c2cccnc2)C3=O)cc1,98.9,24.6*,89.0,81.3,96.5
CCCN1C/C(=C/c2ccc3c(c2)OCO3)C(=O)/C(=C/c2ccc3c(c2)OCO3)C1,.,.,2.2*,2.0*,.
Cc1nn(-c2cc(N3CCCC3)ccc2[N+](=O)[O-])c(=O)c2ccccc12,83.2,32.9*,88.2,91.0,103.5
O=c1[nH]c2cc3c(cc2cc1C(c1nnnn1Cc1ccccc1)N1CCCCCC1)OCCO3 (stereo not drawn),68.7,2.1*,99.0,93.2,29.8*
Clc1ccc(-c2csc(N3CCc4ccccc4C3)n2)cc1,.,.,90.6,81.1,.
COc1ccc(OC)c2sc(NC(=O)CCS(=O)(=O)c3ccccc3)nc12,65.5,2.4*,.,.,35.8*
COc1cccc(CNCCO)c1OCc1ccccc1Cl,.,.,101.4,83.8,.
Cc1cccc(CS(=O)(=O)c2nnc([C@H](Cc3ccccc3)NC(=O)OC(C)(C)C)o2)c1,47.2,0.5*,1.4*,1.4*,108.1
Cc1cc2oc(=O)cc(COC(=O)c3cccc(N(C)C)c3)c2cc1C,96.6,78.4,.,.,102.5
CN1C(=O)N(C)C2(c3ccccc3)Nn3c(s/c(=C/c4ccccc4)c3=O)=NC12c1ccccc1 (stereo not drawn),103.0,38.3*,74.0,64.7,90.7
COc1ccc(/C=C/C(=O)c2ccc(C)c([N+](=O)[O-])c2)cc1O,.,.,1.4*,1.2*,.
O=C(CSc1nc(CCC2CCCC2)nc2ccccc12)NCc1ccc2c(c1)OCO2,.,.,84.7,82.0,.
CCc1ccc(-c2nc(CN3CCCC(C(=O)O)C3)c(C)o2)cc1 (stereo not drawn),107.9,106.8,90.6,109.4,98.2
COC(=O)c1cc(NC(=O)c2c(Cl)nc3sccn23)cc(C(=O)OC)c1,68.0,36.0*,62.9,57.0,6.7*
CC(C)c1nc2oc3c(NCC4CCCO4)ncnc3c2c2c1COC(C)(C)C2 (stereo not drawn),87.3,36.1*,69.8,67.2,98.6
Nc1cccc(C(=O)Nc2ccc3nc(-c4cccnc4)[nH]c3c2)c1,109.8,66.3,93.9,96.5,112.6
CC1(C)SC(=S)N(/N=C/c2ccccc2)C1N(O)C(=O)Nc1ccc([N+](=O)[O-])cc1 (stereo not drawn),86.5,37.3*,48.9,60.8,86.3
N#CC1=C(N)NC(SCc2ccc(F)cc2)=C(C#N)C12CCCCC2,36.4,10.4*,18.0,18.9,54.1
CCOC(=O)c1oc2ccc(Br)cc2c1NC(=O)CN1CCN(C)CC1,68.8,51.1,4.8,4.4*,81.1
CC(=O)c1ccc(NC(=O)c2ccc3nc(-c4ccco4)c(-c4ccco4)nc3c2)cc1,49.0,2.4*,93.0,91.2,85.6
CCCCCOc1ccc(Br)cc1/C(C)=N/NC1=NCCN1,6.4*,2.3*,4.4,3.1*,92.5
O=C1S/C(=C/c2ccc(N3CCOCC3)o2)C(=O)N1Cc1ccc(F)cc1,70.8,25.6*,101.9,96.2,66.7
COc1cccc(/C=N/Nc2ncnc(Cl)c2N)c1O,.,.,3.1*,6.3,.
COc1cccc(Nc2nc(-c3ccc4c(c3)OCCO4)cs2)c1,72.8,37.1*,33.7,28.9,96.0
SMILES,HUVEC prolif 384,H69AR growth 86K,PTEN del growth,HCT116 bCat-KO,Lung fibro prol
CCOc1c(OC)cccc1C1CC(=O)Nc2cc3c(cc21)OCCO3 (stereo not drawn),76.8,14.9*,32.7,31.5,96.2
O=C(NNC1CC(=O)N(c2ccccc2)C1=O)c1ccc(COc2ccccc2Cl)o1 (stereo not drawn),.,.,93.1,96.9,.
Cc1ccccc1NC(=O)Cc1nc(-c2ccc3ccccc3c2)cs1,.,.,105.2,98.4,.
Cc1ccc(-c2cc(-c3ccccc3O)nc(N/N=C/c3cccnc3)n2)cc1,.,.,2.9*,4.0*,.
CC(C)NS(=O)(=O)c1ccc(NC(=O)C2CC3C=CC2C3)cc1 (stereo not drawn),.,.,93.3,96.8,.
CCCCOC(=O)CSC1=C(C#N)C(c2ccc3c(c2)OCO3)CC(=O)N1 (stereo not drawn),92.0,88.3,83.9,82.7,100.0
N#CC(C#N)C(c1ccsc1)c1c(-c2ccccc2)[nH][nH]c1=O (stereo not drawn),98.9,93.6,99.8,94.4,94.9
N#Cc1cc2c(nc1SCC(=O)Nc1sc3c(c1C#N)CCC3)CCC2,56.7,33.8*,88.0,104.0,86.0
CCN(CC)S(=O)(=O)c1cccc(C(=O)N[C@H](C(=O)NCc2ccc(Cl)cc2)C(C)C)c1,.,.,79.5,78.5,.
COc1cc2cc(CN(Cc3cccs3)C(=S)Nc3ccccc3)c(=O)[nH]c2cc1OC,.,.,70.1,78.0,.
CCCN1CCN(CCCNC(=S)Nc2ccc(OC)cc2)CC1,.,.,93.2,82.8,.
Cc1cccc2sc(NC(=O)c3ccc(NS(=O)(=O)c4cccs4)cc3)nc12,.,.,87.4,90.6,.
Oc1[nH]c(=S)sc1/C=C1\C(c2ccccc2)=Nc2ccccc21,.,.,70.3,81.1,.
Cc1ccc(COn2c(-c3ccc(Cl)cc3Cl)nc3ncccc32)cc1,83.4,39.3*,61.4,66.6,92.1
CCOc1ccc(C2C=C(c3ccc(C)cc3)Nc3ncnn32)cc1 (stereo not drawn),89.8,78.7,84.0,96.5,90.9
Cc1nn(C(=O)c2ccco2)c(C)c1CN1C(=O)c2ccccc2C1=O,100.3,110.8,100.0,106.0,96.8
COc1ccccc1OCC(O)Cn1c(=N)n(Cc2ccccc2)c2ccccc21 (stereo not drawn),36.5,51.2,8.2,5.2*,59.7
C=C(C(=O)c1ccccc1)C(C)C(=C)C(=O)c1ccccc1,.,.,1.4*,2.4*,.
CCOc1ccc(Cl)cc1S(=O)(=O)n1cnc2ccccc21,58.8,19.9*,43.0,46.5,61.8
CCC(=O)OCCNc1cc(Sc2nccn2C)c2nonc2c1[N+](=O)[O-],.,.,1.7*,1.6*,.
COCCn1c(SCC(=O)Nc2ccc(S(=O)(=O)N(C)C)cc2)nc2ccccc21,102.0,34.8*,92.5,97.1,97.4
COC(=O)c1ccc(COc2ccccc2/C=C(\C#N)C(=O)Nc2c(C)cc(C)cc2C)cc1,.,.,1.1*,1.4*,.
O=c1c2ccccc2nc2ccc(NCc3ccco3)nn12,84.8,39.2*,68.3,65.4,87.5
O=C(NCc1cn(-c2ccccc2)nc1-c1ccc(F)cc1)c1cccc([N+](=O)[O-])c1,.,.,60.2,68.4,.
COc1ccc2o/c(=N/NC(=S)Nc3ccccc3)c(C(N)=O)cc2c1,.,.,89.0,94.6,.
Cc1cc(C)n(-c2nc3c(c(=O)[nH]c(=O)n3C)n2Cc2ccccc2)n1,95.5,101.3,107.2,97.1,97.0
COc1ccc(NC(=S)NNC(=O)Cn2nc(C(F)F)cc2C(F)F)cc1,.,.,99.8,97.5,.
CC1=C(C)/C(=N\OS(=O)(=O)c2ccc(C)cc2)C=CC1=O,.,.,1.7*,1.8*,.
COc1ccc(/C=C/C(=O)c2ccc(O)cc2)cc1CN1CCOCC1,.,.,12.0,14.2,.
COc1ccc(CNC(=O)C(c2ccc(C)o2)N(C(=O)c2csnn2)c2ccc(C(C)C)cc2)cc1 (stereo not drawn),107.0,38.3*,18.7,24.6,99.5

# Bioassay records deposited in PubChem by SRMLSC.
